Columns and labels:
[1] = target: T1, Cholecystokinin receptor type A (Rattus norvegicus, UniProt P30551); assay: Inhibition of [3H]pCCK-8 specific binding to cholecystokinin type A receptor in rat pancreas
T1 sequence (P30551 whole entry): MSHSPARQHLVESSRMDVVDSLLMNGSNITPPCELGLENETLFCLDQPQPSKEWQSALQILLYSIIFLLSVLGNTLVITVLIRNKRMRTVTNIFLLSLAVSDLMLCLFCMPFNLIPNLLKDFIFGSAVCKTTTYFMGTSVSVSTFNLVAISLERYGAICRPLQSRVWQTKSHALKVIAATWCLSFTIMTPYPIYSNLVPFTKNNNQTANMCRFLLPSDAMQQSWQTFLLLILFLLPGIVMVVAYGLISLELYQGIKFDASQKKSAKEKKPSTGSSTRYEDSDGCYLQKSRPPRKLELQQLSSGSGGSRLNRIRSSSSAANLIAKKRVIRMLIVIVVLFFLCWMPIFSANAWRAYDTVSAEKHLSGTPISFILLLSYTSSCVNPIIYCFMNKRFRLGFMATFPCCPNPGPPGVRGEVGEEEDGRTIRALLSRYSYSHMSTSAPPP
Summary of the method: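 Rat pancreas homogenized in Pipes-HCl pH 6.5 with 30 mM MgCl2, centrifuged twice at 50 000g, 10 min, 4 °C. Membranes (0.2 mg protein/tube) incubated with 0.5 nM [3H]pCCK-8, 30 mM MgCl2, bacitracin and SBTI (0.2 mg/mL each), 120 min, 25 °C. Seven test concentrations in triplicate, at least three experiments.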

[2] = target: T2, Gastrin/cholecystokinin type B receptor (Rattus norvegicus, UniProt P30553); assay: Inhibition of [3H]pCCK-8 specific binding cholecystokinin type B receptor in rat cerebral cortex membranes; assay type: cell membranes, Membrane
T2 sequence (P30553 whole entry): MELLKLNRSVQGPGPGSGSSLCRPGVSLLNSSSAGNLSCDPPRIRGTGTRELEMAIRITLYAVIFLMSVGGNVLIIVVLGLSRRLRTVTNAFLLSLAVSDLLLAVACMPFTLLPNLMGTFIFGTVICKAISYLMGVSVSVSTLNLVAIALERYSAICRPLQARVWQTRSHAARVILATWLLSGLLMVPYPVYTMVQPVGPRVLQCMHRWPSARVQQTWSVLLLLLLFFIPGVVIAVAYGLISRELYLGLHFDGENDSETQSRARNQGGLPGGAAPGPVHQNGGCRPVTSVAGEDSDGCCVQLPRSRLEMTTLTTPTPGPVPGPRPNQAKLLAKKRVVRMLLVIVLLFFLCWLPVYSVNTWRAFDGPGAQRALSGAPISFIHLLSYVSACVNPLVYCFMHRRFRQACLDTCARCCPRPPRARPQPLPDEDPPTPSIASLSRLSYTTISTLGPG
Summary of the method: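 Rat brain cortex homogenized in 50 mM Tris-HCl pH 7.4 with 5 mM MgCl2, centrifuged twice at 100 000g, 35 min, 4 °C. Membranes (0.45 mg protein/tube) incubated with 1 nM [3H]pCCK-8 plus bacitracin 0.2 mg/mL, 60 min, 25 °C. Seven test concentrations in triplicate, at least three experiments.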

Rattus norvegicus = species: Rattus norvegicus; assay: Inhibition of amylase release stimulated by CCK-8 (0.1 nM) in dispersed pancreatic acini; assay type: functional
Summary of the method: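 Pancreatic acini prepared by collagenase digestion (two 6 min incubations, 37 °C). Acini were suspended in theophylline/BSA-containing buffer and incubated 30 min, 37 °C, under O2 with 0.1 nM CCK-8 and increasing compound concentrations. Released amylase was measured as a percentage of acinar content. IC50 came from linear regression of % inhibition. Three to six experiments in duplicate.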

Row | Compound | IC50 [1] [nM] | IC50 [2] [nM] | IC50 (Rattus norvegicus) [nM]
1 | CC(C)(C)OC(=O)N[C@@H](Cc1c[nH]c2ccccc12)C(=O)N[C@H]1CCCN2C(=O)N(Cc3ccccc3)C(=O)C[C@H]12 | 22.7 | 6150 | 
2 | CC(C)(C)OC(=O)N[C@@H](Cc1c[nH]c2ccccc12)C(=O)N[C@H]1CCCN2C(=O)N(c3cccc([N+](=O)[O-])c3)C(=O)C[C@H]12 | > 1000 | > 10000 | 
3 | CN1C(=O)C[C@@H]2[C@@H](NC(=O)[C@H](Cc3c[nH]c4ccccc34)NC(=O)OC(C)(C)C)CCCN2C1=O |  | > 10000 | 
4 | C[C@H](c1ccccc1)N1C(=O)C[C@H]2[C@H](NC(=O)[C@H](Cc3c[nH]c4ccccc34)NC(=O)OC(C)(C)C)CCCN2C1=O | 15 | > 10000 | 12.6
5 | CN(C)c1ccc(N2C(=O)C[C@H]3[C@H](NC(=O)[C@H](Cc4c[nH]c5ccccc45)NC(=O)OC(C)(C)C)CCCN3C2=O)cc1 | 4.3 | > 10000 | 39.8
6 | Cc1ccccc1N1C(=O)C[C@H]2[C@H](NC(=O)[C@H](Cc3c[nH]c4ccccc34)NC(=O)OC(C)(C)C)CCCN2C1=O | 0.97 | > 10000 | 1.89
7 | CCOC(=O)[C@H](Cc1ccccc1)N1C(=O)C[C@H]2[C@H](NC(=O)[C@H](Cc3c[nH]c4ccccc34)NC(=O)OC(C)(C)C)CCCN2C1=O | > 1000 | > 10000 | 
8 | CC(C)(C)OC(=O)N[C@H](Cc1c[nH]c2ccccc12)C(=O)N[C@H]1CCCN2C(=O)N(c3cccc4ccccc34)C(=O)C[C@H]12 | > 1000 | > 10000 | 
9 | C[C@@H](c1ccccc1)N1C(=O)C[C@H]2[C@H](NC(=O)[C@H](Cc3c[nH]c4ccccc34)NC(=O)OC(C)(C)C)CCCN2C1=O | 6.89 | > 10000 | 112
10 | Cc1ccccc1N1C(=O)C[C@@H]2[C@@H](NC(=O)[C@H](Cc3c[nH]c4ccccc34)NC(=O)OC(C)(C)C)CCCN2C1=O | > 1000 | > 10000 | 
11 | CCOC(=O)[C@H](Cc1ccccc1)N1C(=O)C[C@@H]2[C@@H](NC(=O)[C@H](Cc3c[nH]c4ccccc34)NC(=O)OC(C)(C)C)CCCN2C1=O | > 1000 | > 10000 | 
12 | CC(C)(C)OC(=O)N[C@H](Cc1c[nH]c2ccccc12)C(=O)N[C@@H]1CCCN2C(=O)N(c3cccc4ccccc34)C(=O)C[C@@H]12 | 15.4 | > 10000 | 93
13 | CSCC[C@H](NC(=O)[C@H](Cc1ccc(O)cc1)NC(=O)[C@@H](N)CC(=O)O)C(=O)NCC(=O)N[C@@H](Cc1c[nH]c2ccccc12)C(=O)N[C@@H](CCSC)C(=O)N[C@@H](CC(=O)O)C(=O)N[C@@H](Cc1ccccc1)C(N)=O | 1.04 |  | 
14 | CC(C)(C)OC(=O)N[C@@H](Cc1c[nH]c2ccccc12)C(=O)NC1CCCN2C(=O)N(c3cccc(C(=O)O)c3)C(=O)CC12 (stereo not given in full) | > 1000 | > 10000 | 
15 | CC(C)(C)OC(=O)N[C@@H](Cc1c[nH]c2ccccc12)C(=O)NC1CCCN2C(=O)N(C(Cc3ccccc3)C(=O)O)C(=O)CC12 (stereo not given in full) | > 1000 | > 10000 | 
16 | CC(C)(C)OC(=O)N[C@@H](Cc1c[nH]c2ccccc12)C(=O)N[C@H]1CCCN2C(=O)N(c3cccc4ccccc34)C(=O)C[C@H]12 | > 1000 | > 10000 | 
17 | C[C@@H](c1ccccc1)N1C(=O)C[C@@H]2[C@@H](NC(=O)[C@H](Cc3c[nH]c4ccccc34)NC(=O)OC(C)(C)C)CCCN2C1=O | > 1000 | > 10000 | 
18 | CC(C)(C)OC(=O)N[C@@H](Cc1c[nH]c2ccccc12)C(=O)N[C@@H]1CCCN2C(=O)N(c3cccc4ccccc34)C(=O)C[C@@H]12 | 0.59 | > 10000 | 0.73
19 | COC(=O)C(Cc1ccccc1)N1C(=O)CC2C(NC(=O)[C@H](Cc3c[nH]c4ccccc34)NC(=O)OC(C)(C)C)CCCN2C1=O (stereo not given in full) | > 1000 | > 10000 | 
20 | CC(C)(C)OC(=O)N[C@@H](Cc1c[nH]c2ccccc12)C(=O)NC1CCCN2C(=O)N(c3cccc(O)c3)C(=O)CC12 (stereo not given in full) | > 1000 | > 10000 | 
21 | COc1ccc(N2C(=O)CC3C(NC(=O)[C@H](Cc4c[nH]c5ccccc45)NC(=O)OC(C)(C)C)CCCN3C2=O)cc1 (stereo not given in full) | 15.9 | > 10000 | 38.1
22 | CC(C)(C)OC(=O)N[C@@H](Cc1c[nH]c2ccccc12)C(=O)N[C@H]1CCCN2C(=O)N(c3ccncc3)C(=O)C[C@H]12 (relative stereo) | 386 | > 10000 | 
23 | CC(C)(C)OC(=O)N[C@@H](Cc1c[nH]c2ccccc12)C(=O)N[C@@H]1CCCN2C(=O)N(Cc3ccccc3)C(=O)C[C@@H]12 [IQM-95333] |  | > 10000 | 

More lines, main results first:

Row | IC50 [1] [nM] | IC50 [2] [nM] | Compound | IC50 (Rattus norvegicus) [nM]
24 | 1.18 | > 10000 | CC(C)(C)OC(=O)N[C@@H](Cc1c[nH]c2ccccc12)C(=O)N[C@@H]1CCCN2C(=O)N(c3ccccc3)C(=O)C[C@@H]12 | 3.5
25 | 0.6 | > 10000 | CC(C)(C)OC(=O)N[C@@H](Cc1c[nH]c2ccccc12)C(=O)N[C@@H]1CCCN2C(=O)N(C3CCCCC3)C(=O)C[C@@H]12 | 3
26 | > 1000 | > 10000 | CN(C)c1cccc(N2C(=O)C[C@@H]3[C@@H](NC(=O)[C@H](Cc4c[nH]c5ccccc45)NC(=O)OC(C)(C)C)CCCN3C2=O)c1 | 
27 | 12 | > 10000 | CC(C)(C)OC(=O)N[C@@H](Cc1c[nH]c2ccccc12)C(=O)N[C@@H]1CCCN2C(=O)N(c3ccc([N+](=O)[O-])cc3)C(=O)C[C@@H]12 | 64
28 | 44 | > 10000 | CC(C)(C)OC(=O)N[C@@H](Cc1c[nH]c2ccccc12)C(=O)N[C@@H]1CCCN2C(=O)N(c3cccc([N+](=O)[O-])c3)C(=O)C[C@@H]12 | 49.5
29 | 2.9 | > 10000 | Cc1ccc(N2C(=O)C[C@H]3[C@H](NC(=O)[C@H](Cc4c[nH]c5ccccc45)NC(=O)OC(C)(C)C)CCCN3C2=O)cc1 | 16.6
30 | 3.98 | > 10000 | Cc1cccc(N2C(=O)C[C@H]3[C@H](NC(=O)[C@H](Cc4c[nH]c5ccccc45)NC(=O)OC(C)(C)C)CCCN3C2=O)c1 | 10
31 | > 1000 | > 10000 | C[C@H](c1ccccc1)N1C(=O)C[C@@H]2[C@@H](NC(=O)[C@H](Cc3c[nH]c4ccccc34)NC(=O)OC(C)(C)C)CCCN2C1=O | 
32 | 628 | > 10000 | CC(C)(C)OC(=O)N[C@@H](Cc1c[nH]c2ccccc12)C(=O)N[C@H]1CCCN2C(=O)N(c3ccccc3)C(=O)C[C@H]12 | > 1000
33 | > 1000 | > 10000 | CC(C)(C)OC(=O)N[C@@H](Cc1c[nH]c2ccccc12)C(=O)N[C@H]1CCCN2C(=O)N(c3ccc([N+](=O)[O-])cc3)C(=O)C[C@H]12 | 
34 | 50.8 | > 10000 | CN(C)c1cccc(N2C(=O)C[C@H]3[C@H](NC(=O)[C@H](Cc4c[nH]c5ccccc45)NC(=O)OC(C)(C)C)CCCN3C2=O)c1 | 
35 | 70.3 | > 10000 | CC(=O)Oc1cccc(N2C(=O)C[C@H]3[C@H](NC(=O)[C@H](Cc4c[nH]c5ccccc45)NC(=O)OC(C)(C)C)CCCN3C2=O)c1 | 
36 | 165 | 7160 | CC(C)(C)OC(=O)N[C@@H](Cc1c[nH]c2ccccc12)C(=O)N[C@H]1CCCN2C(=O)N(C3CCCCC3)C(=O)C[C@H]12 | 287
37 | 100 | 1320 | Cc1cccc(N2C(=O)C[C@@H]3[C@@H](NC(=O)[C@H](Cc4c[nH]c5ccccc45)NC(=O)OC(C)(C)C)CCCN3C2=O)c1 | 
38 | 200 | 2320 | Cc1ccc(N2C(=O)C[C@@H]3[C@@H](NC(=O)[C@H](Cc4c[nH]c5ccccc45)NC(=O)OC(C)(C)C)CCCN3C2=O)cc1 | 
39 | > 1000 | 2320 | CN(C)c1ccc(N2C(=O)C[C@@H]3[C@@H](NC(=O)[C@H](Cc4c[nH]c5ccccc45)NC(=O)OC(C)(C)C)CCCN3C2=O)cc1 | 

From ChEMBL document CHEMBL1134518, “5-(Tryptophyl)amino-1,3-dioxoperhydropyrido[1,2-c]pyrimidine-based potent and selective CCK(1)receptor antagonists: structure-activity relationship studies on the substituent at N2-position” (J Med Chem, 2001)
